Assay outcomes: PubChem BioAssay, Broad Institute
Most compounds without a hit are left out; they make up all but 0.16% or so of the library.
CDK5 inh = inhibitors of human CDK5/p35 kinase; inhibition, % at 10 µM; actives 0.01% (n = 330,000); Recombinant CDK5/p35, ADP-Glo luminescence, 60 min; Q00535+Q15078;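 active means highest replicate inhibition of at least 50% and at least 75% of replicates reaching 50%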;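 further: plate controls were DMSO neutral control for no effect and GW8510 at 10 µM for full effect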
Target sequence (Q00535 whole entry, looked up): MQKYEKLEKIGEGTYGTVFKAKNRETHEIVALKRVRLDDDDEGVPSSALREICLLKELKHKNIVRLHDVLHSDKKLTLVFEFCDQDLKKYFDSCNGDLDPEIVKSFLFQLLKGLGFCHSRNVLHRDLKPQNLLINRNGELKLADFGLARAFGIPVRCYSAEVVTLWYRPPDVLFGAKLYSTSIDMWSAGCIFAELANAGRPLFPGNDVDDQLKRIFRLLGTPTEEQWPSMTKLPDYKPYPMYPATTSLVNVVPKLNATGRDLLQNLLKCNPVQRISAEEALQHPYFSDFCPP
Target sequence (Q15078 whole entry, looked up): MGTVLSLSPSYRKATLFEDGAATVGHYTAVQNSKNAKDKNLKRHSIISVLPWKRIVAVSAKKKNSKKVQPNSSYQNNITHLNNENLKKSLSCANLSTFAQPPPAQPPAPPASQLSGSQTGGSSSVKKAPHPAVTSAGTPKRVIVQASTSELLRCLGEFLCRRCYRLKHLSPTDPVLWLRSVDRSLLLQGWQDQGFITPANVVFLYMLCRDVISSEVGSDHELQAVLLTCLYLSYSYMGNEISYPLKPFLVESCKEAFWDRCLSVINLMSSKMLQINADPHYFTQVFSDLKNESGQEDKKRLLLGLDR
GSK3A inh = human GSK-3 alpha kinase inhibition; actives 0.1% (n = 320,000); P49840; AID 2650; ADP-Glo luminescence, 60 min; inhibition, % at 10 µM;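 active means more than half of replicates show inhibition above 20%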;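 further: GST-tagged GSK-3 alpha with peptide substrate and 25 µM ATP; 0% = DMSO neutral wells and 100% = GW8510 positive control wells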
STK33 inh = inhibitors of human STK33 kinase; actives 0.073% (n = 320,000); Q9BYT3; purified STK33, MBP phosphorylation, ADP-Glo luminescence; inhibition, % at 10 µM;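 active means inhibition at or above 25%, using the most active replicate where run in duplicate; inactive means inhibition below 25%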
GSK3B inh = inhibitors of human GSK3beta kinase; activity score (negative = inhibition), % at 10 µM; actives 0.038% (n = 300,000); P49841; GST-GSK3beta kinase, ADP-Glo luminescence, 60 min; stronger effect = lower value;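 active means more than half of replicate wells score below -50%, meaning over 50% inhibition versus plate controls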;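 further: 0% = median DMSO wells and -100% = median GW8510 positive control wells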
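Assay system: GST-tagged human GSK3beta kinase, cell-free; Input: 1.6 ng GSK3beta; Medium: Tris/MgCl2 kinase buffer; Timing: 60 min enzyme reaction, room temperature; Signal: ADP-Glo luminescence quantifying ADP generated by kinase; Evaluation: score relative to plate controls; Benchmarks: DMSO neutral wells and GW8510 at 20 µM as positive.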
* = called active by the depositor; . = not tested or not shown.

SMILES	CDK5 inh	GSK3A inh	STK33 inh	GSK3B inh
Cc1cc(N2CCCCC2)nc(SCC(=O)c2ccccc2)n1	-0.3	1.0	-1.9	-7.0
CCn1c(SCC(=O)Nc2ccc(Br)cn2)nnc1C1CC1	-0.4	23.2	0.8	-52.0*
O=c1cc(-c2ccccc2Cl)oc2c([N+](=O)[O-])c(O)cc(O)c12	4.7	39.3	1.9	-53.0*
COc1ccc2occ(C(=O)c3ccc(N)cc3)c2c1	0.8	6.0	0.3	-4.2
N#C/C(=C(/O)c1ccco1)c1nc2ccccc2[nH]1	0.1	-2.3	28.6*	-3.6
CC(=O)OCC(=O)C1(O)CCC2C3CCC4C(OC(C)=O)C(=O)CCC4(C)C3C(=O)CC21C (configuration not stated)	0.2	.	.	.
COc1ccc2occ(C(=O)c3cccs3)c2c1	-1.3	58.7*	3.7	-41.4
O=C(O)c1ccc(N=Cc2c(O)ccc3ccccc23)cc1	-0.8	-2.3	0.1	0.7
CC(=O)C1CCC2C3CC(C)=C4CC(O)CCC4(C)C3CCC12C (configuration not stated)	3.3	.	.	.
Cc1ccsc1C1C2=C(CCCC2=O)Nc2ncnn21 (configuration not stated)	-0.3	20.8	-1.2	-8.6
S=C(NCc1ccccc1)Nc1ccc2cn[nH]c2c1	3.9	22.9	26.0*	-17.8
O=C(Nc1ncc([N+](=O)[O-])s1)C1CCN(S(=O)(=O)c2cnc[nH]2)CC1	0.8	51.4*	-1.0	-2.3
CCOc1cc(-c2cc(-c3ccc(C)cc3)nc(N)c2C#N)ccc1O	1.6	4.2	2.0	4.3
O=C(O)c1cc(N/N=C/c2c(O)ccc3ccccc23)ccc1Cl	-0.9	2.8	43.5*	0.6
Nc1ncnc2c1ncn2[C@@H]1O[C@H](CNCc2ccc(-n3cccn3)cc2)[C@@H](O)[C@H]1O	-3.7	0.3	-0.7	.
S=C(Nc1ccc(Cl)cc1)Nc1ccc2cn[nH]c2c1	0.7	10.3	9.7	2.7
COc1ccccc1NC(=O)Nc1ncccc1C	0.4	-0.5	30.0*	3.4
O=C1C(=NO)CCc2ccccc21	1.8	.	.	.
COc1ccc(N=Cc2c(O)[nH]c3ccccc23)cc1	3.4	3.4	3.7	-0.8
CCOc1cc(/C=C(\C#N)c2[nH]nc(N)c2C#N)ccc1O	0.9	37.1	34.9*	3.4
COc1ccc(Cl)cc1NC(=O)NC(C)C	-2.1	0.1	-1.3	-4.5
COc1ccc(OC)c(C(=O)c2coc3ccc(O)c(CN(C)C)c23)c1	1.0	-0.3	-1.3	2.8
CCCn1c(NC(=O)c2cccc(S(=O)(=O)N3CCCC3)c2)nc2ccccc21	32.6	0.1	44.4*	0.8
Cc1c(C(=O)N/N=C/c2ccc(O)c(Br)c2)sc(N)c1C#N	49.5	23.0	7.9	.
O=C(O)c1ccc(N=Nc2c(O)[nH]c3ccccc23)cc1	5.0	50.6*	29.1*	-1.0
SMILES	CDK5 inh	GSK3A inh	STK33 inh	GSK3B inh
Cc1ccsc1C1C2=C(CC(C)(C)CC2=O)Nc2ncnn21 (configuration not stated)	2.6	62.7*	-0.7	-0.2
COc1cc(/C=N/NC(=O)c2sc(N)c(C#N)c2C)ccc1O	3.3	64.9*	8.8	-45.1
CCOc1ccc(-c2ccc(SC)nn2)cc1	33.1	20.4	31.1*	-14.8
CCCC1=C(C(=O)OCC)C(c2cccs2)n2ncnc2N1 (configuration not stated)	-2.2	61.2*	-0.6	-42.0
COc1ccc2occ(C(=O)c3coc4ccc(O)c(CN(C)C)c34)c2c1	-1.4	85.0*	3.7	-68.4*
COc1ccc(-n2c(C)c([N+](=O)[O-])c3ccc(O)c(CN4CCCCC4)c32)cc1	-2.4	50.7*	0.1	3.9
Cc1ccc(NC(=O)CN(C)C(=O)C2CCC2)cc1	2.1	.	.	.
Clc1ccc2c(SCC3CO3)c3ccccc3nc2c1 (configuration not stated)	-4.6	.	.	.
O=C(N/N=C/c1c(O)ccc2ccccc12)Nc1ccccc1	.	-7.5	0.3	-2.1
O=C(CSc1nc(N2CCCCC2)nc(N2CCCCC2)n1)c1ccccc1	0.7	0.5	28.3*	2.5
CC(C)NC(=S)Nc1ccc2cn[nH]c2c1	6.1	47.9	57.7*	-4.0
O=C1C=CC(=O)N1CCCCCCCCCCN1C(=O)C=CC1=O	-0.6	.	.	.
CCCCCCCCOC(=O)c1cc([N+](=O)[O-])c(Sc2ncnc3nc[nH]c23)c([N+](=O)[O-])c1	0.6	.	.	.
CCCCCCCCCCCCCCCC(=O)Nc1ccn(C2OC(CO)C(O)C2O)c(=O)n1 (configuration not stated)	1.1	.	.	.
CC(C)NC(=O)Nc1n[nH]c(Nc2ccc(Cl)cc2)n1	9.7	52.4*	0.9	0.6
CCc1ccc(NC(=S)Nc2ccc3cn[nH]c3c2)cc1	3.2	19.5	31.1*	0.2
CCOC(=O)C1=C(C)Nc2ncnn2C1c1cccs1 (configuration not stated)	2.3	.	0.2	-14.2
COc1ccc(CN(C)C(=O)c2ccc(NC(=O)CC3SC(N4CCCCC4)=NC3=O)cc2)c(OC)c1 (configuration not stated)	-1.7	.	.	.
N#C/C(=C/C1=C(N2CCOCC2)C(=C/c2ccc(Cl)cc2Cl)/CC1)C(=O)Nc1ccccc1F	-0.7	.	.	.
N#C/C(N=Nc1ccccc1O)=N\Nc1ccccc1O	6.1	6.1	3.6	-1.9
Cn1c(SCC(=O)Nc2ccc(Cl)cn2)nnc1C1CC1	0.3	51.1*	-0.8	-29.8
Oc1[nH]c2ccccc2c1C=Nc1ccc2c(c1)OCO2	2.8	15.7	26.2*	-32.1
CCOC(=O)C1=C(C(=O)OCC)c2ccc(OC)c(OC)c2C1	-1.5	.	.	.
O=C(O)Cc1ccc(N=Cc2c(O)ccc3ccccc23)cc1	0.0	1.5	50.3*	0.3
COC1C(CO)OC(n2c3c(Cl)cccc3c3c4c(c5c6cccc(Cl)c6[nH]c5c32)C(=O)NC4=O)C(O)C1O (configuration not stated)	-0.8	.	.	.
SMILES	CDK5 inh	GSK3A inh	STK33 inh	GSK3B inh
Cc1nc2nc(C)n(CCN3CCOCC3)c(=O)c2c(-c2cccc([N+](=O)[O-])c2)c1C(=O)CCCCCCCCCCN1CCC(c2ccccc2)(c2ccccc2)CC1	-1.2	.	.	.
COc1ccc(Cl)cc1NC(=O)c1cccc([N+](=O)[O-])c1O	-1.9	.	.	.
COc1cc(/C=C2\CCC(C)C3=C(c4cc(OC)c(OC)c(OC)c4)C(C#N)=C(N)OC32)cc(OC)c1OC (configuration not stated)	-1.2	.	.	.
CC(N)C(=O)NC(CO)C(O)C(N)C=O (configuration not stated)	1.8	.	.	.
CC1(C)Cc2c(sc3c2C2=NCCN2C=N3)CS1	0.0	54.1*	-1.3	-4.7
COc1ccc(NC(=S)Nc2ccc3cn[nH]c3c2)cc1	0.8	36.4	39.1*	-5.9
O=C(NC(c1cccnc1)C(F)(F)F)c1cc(COc2ccc3c(c2)CCCC3)on1 (configuration not stated)	.	3.5	-0.7	1.8
CN(C)S(=O)(=O)c1cccc(NC(=S)Nc2ccc3cn[nH]c3c2)c1	2.4	22.4	47.5*	-0.6
CC(Oc1ccc2c(c1)c1ccnc3c4ccccc4c(=O)n2c13)C(=O)NCCN1CCOCC1 (configuration not stated)	0.3	-2.3	75.0*	0.5
